According to ChEMBL document CHEMBL4715848, “1,2,3-Triazole tethered 1,2,4-trioxanes: Studies on their synthesis and effect on osteopontin expression in MDA-MB-435 breast cancer cells” (2020):
The source made the active and inactive calls. The calls are words filed in the database; no cut-off is given here.

Tests used:
Type in all cases: functional
MDA-MB-435 = experiment: (§1) Down regulation of OPN expression in human MDA-MB-435 cells at 50 uM measured after 24 hrs by Western blot analysis relative to control
Procedure, shortened: (§2)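 MDA-MB-435 cells (1x10^6 per 6 cm plate) grown 24 h in DMEM/10% FBS with penicillin-streptomycin, 37 °C, 5% CO2, then serum-starved 24 h. Treated 24 h with compound at 50 µM against a DMSO control. Secreted OPN in serum-free supernatant run on non-reducing 10% SDS-PAGE. Lysate β-actin run on 10% SDS-PAGE. Both probed with monoclonal antibodies, read by chemiluminescence and quantified by densitometry.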

[1] = as §1; procedure, shortened: as §2
[2] = Down regulation of OPN expression in human MDA-MB-435 cells at 10 uM measured after 24 hrs by Western blot analysis relative to control
Procedure, shortened: as §2, with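 “10” for “50”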

Q: With `CC(CCC1OC(c2ccc([N+](=O)[O-])cc2)OOC1(C)C)CCn1cc(COC2[C@H]3OCO[C@H]3CO[C@@]23COC(C)(C)O3)nn1` (stereo partly specified) as the compound, how does the inhibition (MDA-MB-435) read?
A: inactive

Q: Which “fold change (FC)” value [1] does the source give for `COc1ccc(C2OOC(C)(C)C(CCC(C)CCn3cc(COC4[C@H]5OCO[C@H]5CO[C@@]45COC(C)(C)O5)nn3)O2)cc1` (stereo partly specified) here?
A: 0.2

Q: With `CC(CCC1OC(c2cccc(Br)c2)OOC1(C)C)CCn1cc(COC2[C@H]3OCO[C@H]3CO[C@@]23COC(C)(C)O3)nn1` (stereo partly specified) as the compound, how does the “fold change (FC)” value [1] read?
A: 0.15

Q: For `C[C@@H]1CC[C@H]2[C@@H](C)C(O)O[C@@H]3O[C@]4(C)CC[C@@H]1[C@]32OO4` (stereo partly specified), which “fold change (FC)” value [1] is on record?
A: 0.45

Q: Which “fold change (FC)” value [1] does the source give for `CC(CCC1OC(c2ccco2)OOC1(C)C)CCn1cc(COC2[C@H]3OCO[C@H]3CO[C@@]23COC(C)(C)O3)nn1` (stereo partly specified) here?
A: 0.12

Q: With `CC(CCC1OC(c2ccc([N+](=O)[O-])cc2)OOC1(C)C)CCn1cc(COCCNCCOCc2cn(CCC(C)CCC3OC(c4ccc([N+](=O)[O-])cc4)OOC3(C)C)nn2)nn1` (stereo unspecified) as the compound, how does the “fold change (FC)” value [2] read?
A: 0.28

Q: For `CC(CCC1OC(c2ccc(F)cc2)OOC1(C)C)CCn1cc(COCCNCCOCc2cn(CCC(C)CCC3OC(c4ccc(F)cc4)OOC3(C)C)nn2)nn1` (stereo unspecified), which “fold change (FC)” value [2] is on record?
A: 0.17

Q: With `CC(CCC1OC(c2cccc([N+](=O)[O-])c2)OOC1(C)C)CCn1cc(COC2[C@H]3OCO[C@H]3CO[C@@]23COC(C)(C)O3)nn1` (stereo partly specified) as the compound, how does the inhibition (MDA-MB-435) read?
A: inactive

Q: With `CC(CCC1OC(c2cccc3ccccc23)OOC1(C)C)CCn1cc(-c2ccc(-c3cn(CCC(C)CCC4OC(c5cccc6ccccc56)OOC4(C)C)nn3)cc2)nn1` (stereo unspecified) as the compound, how does the inhibition (MDA-MB-435) read?
A: inactive

Q: For `Cc1ccc(C2OOC(C)(C)C(CCC(C)CCn3cc(COCCNCCOCc4cn(CCC(C)CCC5OC(c6ccc(C)cc6)OOC5(C)C)nn4)nn3)O2)cc1` (stereo unspecified), which “fold change (FC)” value [2] is on record?
A: 0.15

Q: For `CC(CCC1OC(c2ccc(Cl)cc2)OOC1(C)C)CCn1cc(-c2ccc(-c3cn(CCC(C)CCC4OC(c5ccc(Cl)cc5)OOC4(C)C)nn3)cc2)nn1` (stereo unspecified), which inhibition (MDA-MB-435) is on record?
A: inactive

Q: Which inhibition (MDA-MB-435) does the source give for `CC(CCC1OC(c2ccc(F)cc2)OOC1(C)C)CCn1cc(-c2ccc(-c3cn(CCC(C)CCC4OC(c5ccc(F)cc5)OOC4(C)C)nn3)cc2)nn1` (stereo unspecified) here?
A: inactive

Q: For `CC(CCC1OC(c2ccc([N+](=O)[O-])cc2)OOC1(C)C)CCn1cc(-c2ccc(-c3cn(CCC(C)CCC4OC(c5ccc([N+](=O)[O-])cc5)OOC4(C)C)nn3)cc2)nn1` (stereo unspecified), which inhibition (MDA-MB-435) is on record?
A: inactive

Q: With `CC(CCC1OC(c2ccccc2)OOC1(C)C)CCn1cc(COCCNCCOCc2cn(CCC(C)CCC3OC(c4ccccc4)OOC3(C)C)nn2)nn1` (stereo unspecified) as the compound, how does the “fold change (FC)” value [2] read?
A: 0.11

Q: With `CC(CCC1OC2(CCCCC2)OOC1(C)C)CCn1cc(COCCNCCOCc2cn(CCC(C)CCC3OC4(CCCCC4)OOC3(C)C)nn2)nn1` (stereo unspecified) as the compound, how does the “fold change (FC)” value [2] read?
A: 0.27

Q: For `CC(CCC1OC(c2cccc(Br)c2)OOC1(C)C)CCn1cc(-c2ccc(-c3cn(CCC(C)CCC4OC(c5cccc(Br)c5)OOC4(C)C)nn3)cc2)nn1` (stereo unspecified), which inhibition (MDA-MB-435) is on record?
A: inactive

Q: For `Cc1ccc(C2OOC(C)(C)C(CCC(C)CCn3cc(COC4[C@H]5OCO[C@H]5CO[C@@]45COC(C)(C)O5)nn3)O2)cc1` (stereo partly specified), which inhibition (MDA-MB-435) is on record?
A: inactive

Q: For `CC(CCC1OC(c2cccc3ccccc23)OOC1(C)C)CCn1cc(COC2[C@H]3OCO[C@H]3CO[C@@]23COC(C)(C)O3)nn1` (stereo partly specified), which inhibition (MDA-MB-435) is on record?
A: inactive

Q: With `C[C@@H]1CC[C@H]2[C@@H](C)C(OCc3cn(Cc4ccccc4)nn3)O[C@@H]3O[C@]4(C)CC[C@@H]1[C@]32OO4` (stereo partly specified) as the compound, how does the “fold change (FC)” value [1] read?
A: 0.3

Q: Which inhibition (MDA-MB-435) does the source give for `C[C@@H]1CC[C@H]2[C@@H](C)C(=O)O[C@@H]3O[C@@]4(C)CC[C@@H]1[C@]32OO4` here?
A: inactive

Q: Which inhibition (MDA-MB-435) does the source give for `CC(CCC1OC(C)(c2ccc(Cl)cc2)OOC1(C)C)CCn1cc(-c2ccc(-c3cn(CCC(C)CCC4OC(C)(c5ccc(Cl)cc5)OOC4(C)C)nn3)cc2)nn1` (stereo unspecified) here?
A: inactive

Q: For `CC(CCC1OC2(CCCCC2)OOC1(C)C)CCn1cc(COC2[C@H]3OCO[C@H]3CO[C@@]23COC(C)(C)O3)nn1` (stereo partly specified), which inhibition (MDA-MB-435) is on record?
A: inactive

Q: For `CC(CCC1OC(c2ccccc2Br)OOC1(C)C)CCn1cc(COC2[C@H]3OCO[C@H]3CO[C@@]23COC(C)(C)O3)nn1` (stereo partly specified), which inhibition (MDA-MB-435) is on record?
A: inactive

Q: For `CC(CCC1OC(c2ccc3c(c2)OCO3)OOC1(C)C)CCn1cc(COC2[C@H]3OCO[C@H]3CO[C@@]23COC(C)(C)O3)nn1` (stereo partly specified), which inhibition (MDA-MB-435) is on record?
A: inactive

Q: Which “fold change (FC)” value [2] does the source give for `CC(CCC1OC(c2ccc(Cl)cc2)OOC1(C)C)CCn1cc(COCCNCCOCc2cn(CCC(C)CCC3OC(c4ccc(Cl)cc4)OOC3(C)C)nn2)nn1` (stereo unspecified) here?
A: 0.45

Q: Which inhibition (MDA-MB-435) does the source give for `CC(CCC1OC2(CCCCC2)OOC1(C)C)CCn1cc(-c2ccc(-c3cn(CCC(C)CCC4OC5(CCCCC5)OOC4(C)C)nn3)cc2)nn1` (stereo unspecified) here?
A: inactive

Q: Which inhibition (MDA-MB-435) does the source give for `Cc1ccc(C2OOC(C)(C)C(CCC(C)CCn3cc(-c4ccc(-c5cn(CCC(C)CCC6OC(c7ccc(C)cc7)OOC6(C)C)nn5)cc4)nn3)O2)cc1` (stereo unspecified) here?
A: inactive

Q: For `CC(CCC1OC(c2ccc3c(c2)OCO3)OOC1(C)C)CCn1cc(-c2ccc(-c3cn(CCC(C)CCC4OC(c5ccc6c(c5)OCO6)OOC4(C)C)nn3)cc2)nn1` (stereo unspecified), which inhibition (MDA-MB-435) is on record?
A: inactive

Q: Which “fold change (FC)” value [2] does the source give for `CC(CCC1OC(c2ccc3c(c2)OCO3)OOC1(C)C)CCn1cc(COCCNCCOCc2cn(CCC(C)CCC3OC(c4ccc5c(c4)OCO5)OOC3(C)C)nn2)nn1` (stereo unspecified) here?
A: 0.33

Q: For `COc1ccc(C2OOC(C)(C)C(CCC(C)CCn3cc(-c4ccc(-c5cn(CCC(C)CCC6OC(c7ccc(OC)cc7)OOC6(C)C)nn5)cc4)nn3)O2)cc1` (stereo unspecified), which inhibition (MDA-MB-435) is on record?
A: inactive

Q: Which “fold change (FC)” value [2] does the source give for `COc1ccc(C2OOC(C)(C)C(CCC(C)CCn3cc(COCCNCCOCc4cn(CCC(C)CCC5OC(c6ccc(OC)cc6)OOC5(C)C)nn4)nn3)O2)cc1` (stereo unspecified) here?
A: 0.43

Q: For `CC(CCC1OC(c2cccc(Br)c2)OOC1(C)C)CCn1cc(COCCNCCOCc2cn(CCC(C)CCC3OC(c4cccc(Br)c4)OOC3(C)C)nn2)nn1` (stereo unspecified), which “fold change (FC)” value [2] is on record?
A: 0.26

Q: With `CC(CCC1OC(c2ccc(Cl)cc2)OOC1(C)C)CCn1cc(COC2[C@H]3OCO[C@H]3CO[C@@]23COC(C)(C)O3)nn1` (stereo partly specified) as the compound, how does the “fold change (FC)” value [1] read?
A: 0.15

Q: Which inhibition (MDA-MB-435) does the source give for `CC(CCC1OC(c2ccccc2Br)OOC1(C)C)CCn1cc(-c2ccc(-c3cn(CCC(C)CCC4OC(c5ccccc5Br)OOC4(C)C)nn3)cc2)nn1` (stereo unspecified) here?
A: inactive

Q: With `CC(CCC1OC(c2ccc(F)cc2)OOC1(C)C)CCn1cc(COC2[C@H]3OCO[C@H]3CO[C@@]23COC(C)(C)O3)nn1` (stereo partly specified) as the compound, how does the inhibition (MDA-MB-435) read?
A: inactive

Q: For `CC(CCC1OC(c2ccco2)OOC1(C)C)CCn1cc(-c2ccc(-c3cn(CCC(C)CCC4OC(c5ccco5)OOC4(C)C)nn3)cc2)nn1` (stereo unspecified), which inhibition (MDA-MB-435) is on record?
A: inactive
